Reference: ChEMBL document CHEMBL1154006, “Optimisation of a series of potent, selective and orally bioavailable GlyT1 inhibitors” (Bioorg Med Chem Lett, 2009)

How the values were obtained:
[1] = biological target: T1, Sodium- and chloride-dependent glycine transporter 1 (Homo sapiens, UniProt P48067); assay: Inhibition of [3H]glycine uptake at human glycine transporter 1 expressed in human JAR cells after 3 hrs by scintillation counting; format: cell-based
T1 sequence (P48067 whole entry): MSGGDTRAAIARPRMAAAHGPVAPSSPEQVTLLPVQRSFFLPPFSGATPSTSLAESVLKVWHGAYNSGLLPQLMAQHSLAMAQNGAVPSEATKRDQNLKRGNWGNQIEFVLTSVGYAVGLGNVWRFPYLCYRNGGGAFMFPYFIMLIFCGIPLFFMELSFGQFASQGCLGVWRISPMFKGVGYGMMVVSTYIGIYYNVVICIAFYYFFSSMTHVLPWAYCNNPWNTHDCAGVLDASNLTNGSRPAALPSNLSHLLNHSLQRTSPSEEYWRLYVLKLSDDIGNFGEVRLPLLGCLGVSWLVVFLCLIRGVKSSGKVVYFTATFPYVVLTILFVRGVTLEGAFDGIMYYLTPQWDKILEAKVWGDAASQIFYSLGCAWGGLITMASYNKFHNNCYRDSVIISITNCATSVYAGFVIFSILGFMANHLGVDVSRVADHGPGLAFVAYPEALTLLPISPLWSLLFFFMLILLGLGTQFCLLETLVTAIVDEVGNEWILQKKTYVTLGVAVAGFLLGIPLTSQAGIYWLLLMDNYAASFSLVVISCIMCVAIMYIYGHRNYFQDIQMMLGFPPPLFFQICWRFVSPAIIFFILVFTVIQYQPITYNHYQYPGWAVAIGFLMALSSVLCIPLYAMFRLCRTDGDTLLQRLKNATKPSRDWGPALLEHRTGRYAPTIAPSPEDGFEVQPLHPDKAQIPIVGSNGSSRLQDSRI

[2] = biological target: T2, Sodium- and chloride-dependent glycine transporter 1 (Homo sapiens) (UniProt P48067); assay: Inhibition of [3H]glycine uptake at human glycine transporter 1 expressed in human JAR cells at 3 uM after 3 hrs by scintillation counting; format: cell-based
T2 sequence (whole entry): T1 sequence (P48067 whole entry)

[3] = Metabolic stability in rat liver microsomes assessed as parent compound turnover at 1 uM after 15 mins; format: ADME, Microsome; settings: read-out: Stability
Outline: (§1)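 Test compounds at 1 μM incubated at 37 °C for 15 min with liver microsomes (rat, dog or human) at 0.5 mg/ml protein. Cosolvent was 0.99% MeCN + 0.01% DMSO. Read-out is % turnover of parent.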

[4] = Metabolic stability in dog liver microsomes assessed as parent compound turnover at 1 uM after 15 mins; format: ADME, Canis lupus familiaris, Microsome; settings: read-out: Stability; outline: as §1
[5] = Metabolic stability in human liver microsomes assessed as parent compound turnover at 1 uM after 15 mins; format: ADME, Microsome; settings: read-out: Stability; outline: as §1
Mus musculus = assay: Ex vivo occupancy of glycine transporter 1 in po dosed mouse; format: functional
[6] = Bioavailability in Sprague-Dawley rat at 0.1 mg/kg, iv and 1 mg/kg, po; format: ADME, organism-based; settings: in vivo
Outline: (§2)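 Six male Sprague-Dawley rats were used. Three received 0.1 mg/kg i.v. and three received 1 mg/kg p.o.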

[7] = Half life in Sprague-Dawley rat at 0.1 mg/kg, iv and 1 mg/kg, po; format: ADME, organism-based; settings: in vivo; outline: as §2
[8] = biological target: T3, Sodium- and chloride-dependent glycine transporter 2 (Homo sapiens, UniProt Q9Y345); assay: Inhibition of human glycine transporter 2
T3 sequence (Q9Y345 whole entry): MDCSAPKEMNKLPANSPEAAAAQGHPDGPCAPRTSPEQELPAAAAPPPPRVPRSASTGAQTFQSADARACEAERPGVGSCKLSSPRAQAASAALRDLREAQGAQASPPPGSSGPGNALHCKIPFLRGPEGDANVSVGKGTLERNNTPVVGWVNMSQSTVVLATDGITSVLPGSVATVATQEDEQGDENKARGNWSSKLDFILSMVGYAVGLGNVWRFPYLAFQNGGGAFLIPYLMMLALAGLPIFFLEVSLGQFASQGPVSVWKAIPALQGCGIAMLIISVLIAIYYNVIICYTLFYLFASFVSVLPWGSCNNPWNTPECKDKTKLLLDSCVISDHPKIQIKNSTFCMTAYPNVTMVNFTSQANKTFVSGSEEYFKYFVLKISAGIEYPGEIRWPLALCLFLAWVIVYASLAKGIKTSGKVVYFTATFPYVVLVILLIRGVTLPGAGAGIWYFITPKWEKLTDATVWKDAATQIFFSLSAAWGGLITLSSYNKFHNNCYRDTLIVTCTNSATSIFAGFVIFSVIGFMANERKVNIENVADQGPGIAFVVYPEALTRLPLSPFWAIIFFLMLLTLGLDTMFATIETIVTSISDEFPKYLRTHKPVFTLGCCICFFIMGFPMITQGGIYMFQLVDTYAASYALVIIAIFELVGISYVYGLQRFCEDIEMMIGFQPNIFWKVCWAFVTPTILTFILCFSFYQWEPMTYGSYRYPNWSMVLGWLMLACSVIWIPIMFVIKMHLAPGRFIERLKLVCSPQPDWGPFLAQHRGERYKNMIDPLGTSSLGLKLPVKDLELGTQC

[9] = Clearance in Sprague-Dawley rat at 0.1 mg/kg, iv and 1 mg/kg, po; format: ADME, organism-based; settings: in vivo; outline: as §2
[10] = Volume of distribution in Sprague-Dawley rat at 0.1 mg/kg, iv and 1 mg/kg, po; format: ADME, organism-based; settings: in vivo; outline: as §2
[11] = Plasma clearance in Sprague-Dawley rat at 0.1 mg/kg, iv and 1 mg/kg, po; format: ADME, organism-based; outline: as §2
Rattus norvegicus = assay: In vivo occupancy of glycine transporter 1 in rat; format: functional
[12] = Volume of distribution at steady state in Sprague-Dawley rat at 0.1 mg/kg, iv and 1 mg/kg, po; format: ADME, organism-based; settings: in vivo, read-out: Vdss; outline: as §2

IC50 [1] [nM] | metabolised at 0.25 h, 1 µM [3] [%] | metabolised at 0.25 h, 1 µM [4] [%] | metabolised at 0.25 h, 1 µM [5] [%] | SMILES | further results
124 | – | – | – | Cn1cnnc1S(=O)(=O)N1CCC(CNC(=O)c2ccc(Cl)cc2Cl)(CC2CC2)CC1 | –
28.2 | – | – | – | CCn1cc(S(=O)(=O)N2CCC(CNC(=O)c3ccc(Cl)cc3Cl)(CC3CC3)CC2)nn1 | –
0.65 | 6 | 17 | 20 | Cn1cc(S(=O)(=O)N2CCC(CNC(=O)c3ccc(Cl)cc3Cl)(c3ncccc3F)CC2)nn1 | Occ50 (Mus musculus): 7.5 mg/kg; bioavailability [6]: 3%; half-life [7]: 0.3 h; IC50 [8]: > 10000 nM
0.1 | 88 | 24 | 32 | Cn1cc(S(=O)(=O)N2CC(CNC(=O)c3ccc(Cl)cc3Cl)(CC3CC3)C2)nn1 | –
0.32 | 88 | 34 | 43 | Cn1cc(S(=O)(=O)N2CCC(CNC(=O)c3ccc(Cl)cc3Cl)(CC3CC3)CC2)nn1 | Occ50 (Mus musculus): <1 mg/kg; bioavailability [6]: 27%; half-life [7]: 1.1 h; clearance [9]: 39 mL/min/kg; Vd [10]: 2.2 L/kg; IC50 [8]: > 10000 nM
314 | – | – | – | Cn1ncnc1S(=O)(=O)N1CCC(CNC(=O)c2ccc(Cl)cc2Cl)(CC2CC2)CC1 | –
125 | 98 | 72 | – | O=C(NCC1(c2ncccc2F)CCN(S(=O)(=O)c2cccs2)CC1)c1ccc(Cl)cc1Cl | –
1.74 | 30 | 21 | – | Cn1cnc(S(=O)(=O)N2CCC(CNC(=O)c3ccc(Cl)cc3Cl)(c3ncccc3F)CC2)c1 | IC50 [8]: > 10000 nM
871 | – | – | – | O=C(NCC1(CC2CC2)CN(S(=O)(=O)c2c[nH]nn2)C1)c1ccc(Cl)cc1Cl | –
3.62 | 17 | 70 | 21 | Cn1cc(S(=O)(=O)N2CC(CNC(=O)c3ccc(Cl)cc3Cl)(CC3CC3)C2)cn1 | Occ50 (Mus musculus): 3.8 mg/kg; bioavailability [6]: 48%; clearance [11]: 46 mL/min/kg; half-life [7]: 2.4 h; IC50 [8]: > 10000 nM

The remaining lines, values behind:

SMILES | IC50 [1] [nM] | metabolised at 0.25 h, 1 µM [3] [%] | metabolised at 0.25 h, 1 µM [4] [%] | metabolised at 0.25 h, 1 µM [5] [%] | further results
Cn1nncc1S(=O)(=O)N1CC(CNC(=O)c2ccc(Cl)cc2Cl)(CC2CC2)C1 | 185 | – | – | – | –
Cc1nc(S(=O)(=O)N2CCC(CNC(=O)c3ccc(Cl)cc3Cl)(c3ncccc3F)CC2)cn1C | – | – | – | – | inhibition [2]: 31%
Cn1cnc(S(=O)(=O)N2CCC(CNC(=O)c3ccc(Cl)cc3Cl)(CC3CC3)CC2)n1 | – | – | – | – | inhibition [2]: 13%
Cn1cc(S(=O)(=O)N2CC(CNC(=O)c3ccc(Cl)cc3Cl)(c3ncccc3F)C2)nn1 | 0.31 | 15 | 5 | 22 | –
Cn1cc(S(=O)(=O)N2CC(CNC(=O)c3ccc(Cl)cc3Cl)(c3ncccc3F)C2)cn1 | 2.95 | 56 | < 5 | 25 | –
O=C(NCC1(c2ncccc2F)CCN(S(=O)(=O)CC2CC2)CC1)c1ccc(Cl)cc1Cl | 2 | 78 | 20 | 21 | –
CCn1cc(S(=O)(=O)N2CC(CNC(=O)c3ccc(Cl)cc3Cl)(CC3CC3)C2)nn1 | 2.58 | 65 | 44 | 45 | –
CCCS(=O)(=O)N1CCC(CNC(=O)c2ccc(Cl)cc2Cl)(c2ncccc2F)CC1 | 4.33 | 73 | 25 | 23 | –
Cn1cc(S(=O)(=O)N2CCC(CNC(=O)c3ccc(Cl)cc3Cl)(CC3CC3)CC2)cn1 | 10.3 | 5 | 38 | 10 | IC50 [8]: > 10000 nM
O=C(NCC1(c2ncccc2F)CCN(S(=O)(=O)c2ccc(Cl)s2)CC1)c1ccc(Cl)cc1Cl | – | – | – | – | inhibition [2]: 20%
Cn1ncc(S(=O)(=O)N2CC(CNC(=O)c3ccc(Cl)cc3Cl)(CC3CC3)C2)n1 | 132 | – | – | – | –
Cn1cc(S(=O)(=O)[C@H]2CC[C@](CNC(=O)c3ccc(Cl)cc3Cl)(CC3CC3)CC2)nn1 | 5.44 | 10 | – | 28 | bioavailability [6]: 105%; clearance [11]: 34 mL/min/kg; half-life [7]: 1.1 h; Occ50 (Rattus norvegicus): 3.4 mg/kg; Vd [12]: 2.6 L/kg
Cn1cc(S(=O)(=O)N2CCC(CNC(=O)c3ccc(Cl)cc3Cl)(c3ncccc3F)CC2)cn1 | 5.43 | 55 | 24 | 42 | IC50 [8]: > 10000 nM
O=C(NCC1(c2ncccc2F)CCN(S(=O)(=O)Cc2ccccc2)CC1)c1ccc(Cl)cc1Cl | – | – | – | – | inhibition [2]: 33%
O=C(NCC1(c2ncccc2F)CCN(S(=O)(=O)c2ccccc2)CC1)c1ccc(Cl)cc1Cl | – | – | – | – | inhibition [2]: 38%
O=C(NCC1(c2ncccc2F)CCN(S(=O)(=O)c2cccnc2)CC1)c1ccc(Cl)cc1Cl | 11.6 | 99 | 96 | 99 | –
O=C(NCC1(CC2CC2)CCN(S(=O)(=O)c2cn(CC(F)(F)F)nn2)CC1)c1ccc(Cl)cc1Cl | 502 | – | – | – | –
Cn1cc(S(=O)(=O)[C@H]2CC[C@@](CNC(=O)c3ccc(Cl)cc3Cl)(CC3CC3)CC2)nn1 | 1.89 | 23 | – | 28 | bioavailability [6]: 59%; clearance [11]: 16 mL/min/kg; half-life [7]: 1.8 h; Occ50 (Rattus norvegicus): 2.2 mg/kg; Vd [12]: 2.3 L/kg
